Measurements reported in paper PMC2813064 (Bioconjugate chemistry, 2010).
“Also recorded” adds a separate entry of the source.

Assays:
[1] = Zeta potential of peptide-DNA polyplexes; type: physicochemical; conditions: positive (+ mV); peptide-DNA polyplex 0.5 nmol peptide per µg DNA, 5 mM Hepes, pH 7.4 (footnote), mean of ten measurements
Procedure, shortened: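 Polyplex was made in 5 mM Hepes at 30 µg/ml DNA with 15 nmol/ml peptide. Zeta potential was read on a ZetaPlus instrument straight after QELS particle sizing at a 90° scatter angle, as the mean of ten measurements.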

[2] = test system: HepG2, 3T3, and CHO cells; experiment: In vitro gene transfer; type: cell-based; conditions: 0.5 nmol peptide per µg pGL3, 10 µg pGL3, luciferase at 24 hrs, Fig. 6
Procedure, shortened: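 Plating: HepG2, CHO or 3T3, 5 × 10^5 cells per 35 mm well, about 50% confluent. Transfection: 10 µg pGL3 polyplex (0.5 nmol peptide/µg DNA, 30 µg/ml DNA in 5 mM Hepes/0.27 M mannitol pH 7.5), added dropwise in triplicate for 24 h in MEM with 2 or 10% FBS. Read-out: lysate luciferase (0.5 mM D-luciferin injection, 10 s integration) as fmol per mg protein, mean ± SD of triplicates.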

[3] = test system: Erythrocytes; experiment: RBC hemolysis assay; type: cell-based, mice; conditions: peptide DNA polyplexes (1.5 nmols and 7.5 µg pGL3), pH 7.4, Fig. 4C
Procedure, shortened: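 Erythrocytes from male ICR mouse heart blood (heparinized) were washed three times in 0.15 M PBS pH 7.4 and diluted to 1.5 × 10^8 cells/ml. 7.5 × 10^6 cells were added to the polyplexes (1.5 nmol peptide, 7.5 µg pGL3) in triplicate and held 1 h at 37°C, then filtered. Filtrate Abs410 nm was expressed against 100% lysis with water replacing PBS.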

[4] = test system: CHO cells; experiment: In vitro gene transfer; type: cell-based; conditions: 10 µg pGL3, luciferase at 24 hrs, Fig. 5
Procedure, shortened: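 Cells: CHO, 5 × 10^5 per 35 mm well, grown to about 50% confluency in MEM with 2 or 10% FBS, 1 mM sodium pyruvate and pen/strep. Polyplexes: peptide and pGL3 at 0.1–0.75 nmol peptide per µg DNA, in HBM (5 mM Hepes, 0.27 M mannitol, pH 7.5). Triplicate wells, 24 h. Luciferase RLU were converted to fmol by standard curve and normalized to mg protein (BCA).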

Substance | Zeta Potential [1] | Gene transfer, fold lower than poly(Acr-Arg)2–4-SS-melittin [2] | Hemolytic activity when combined with pGL3 [3] | Gene expression, fold greater than poly(Acr-Arg)4-Mal-melittin [4]
(Acr-Arg)3-C-CWKKGIGAVLKVLTTGLPALISLIKRKRQQ (disulfide) [poly(Acr-Arg)3-SS-melittin] | 29 ± 4.5 mV |  |  | 
(Acr-Arg)2-C-CWKKGIGAVLKVLTTGLPALISLIKRKRQQ (disulfide) [poly(Acr-Arg)2-SS-melittin] | 25 ± 2.2 mV |  |  | 
W(Lys(Ac)-Arg)4-C-CWKKGIGAVLKVLTTGLPALISLIKRKRQQ (disulfide) [poly(Lys(Ac)-Arg)4-SS-melittin] | 20 ± 2.9 mV |  |  | 
(CWKKGIGAVLKVLTTGLPALISLIKRKRQQ)2 (disulfide) [Dimeric-melittin] |  | 10–100 fold |  | 
(Acr-Arg)4-C-CWKKGIGAVLKVLTTGLPALISLIKRKRQQ (disulfide) [poly(Acr-Arg)4-SS-melittin] | 29 ± 2.6 mV |  | completely neutralized; also recorded: non hemolytic | approximately 1000 fold
